# Assay results: ChEMBL document CHEMBL1157654, “Synthesis and in vitro biological evaluation of carbon-11-labeled quinoline derivatives as new candidate PET radioligands for cannabinoid CB2 receptor imaging” (Bioorg Med Chem, 2010)
# How the values were obtained:
# Cannabinoid receptor 1 [1] = target: T1, Cannabinoid receptor 1 (Homo sapiens, UniProt P21554); assay: Displacement of [3H]CP-55940 from CB1 receptor at 10 uM
# Cannabinoid receptor 2 [2] = target: T2, Cannabinoid receptor 2 (Homo sapiens, UniProt P34972); assay: Displacement of [3H]CP-55940 from CB2 receptor at 10 uM
# Cannabinoid receptor 2 [3] = target: T2, Cannabinoid receptor 2; assay: Displacement of [3H]CP-55940 from CB2 receptor
# How it was run: (§1)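 Radioligand competition binding at CB1 or CB2 with [³H]CP55940; CP55940 reference. Ki (nM) obtained from non-linear regression of competition binding isotherms (secondary assay).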
# Cannabinoid receptor 1 [4] = target: T1, Cannabinoid receptor 1; assay: Displacement of [3H]CP-55940 from CB1 receptor; how it was run: as §1
# [5] = Selectivity ratio of Ki for CB1 receptor to Ki for CB2 receptor
# How it was run: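 Ratio of CB1 Ki to CB2 Ki, both from [³H]CP55940 competition binding (pH 7.4 Tris–HCl/EDTA/MgCl₂/BSA buffer) with Ki fitted by non-linear regression of competition isotherms.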
# T2 sequence (P34972 whole entry): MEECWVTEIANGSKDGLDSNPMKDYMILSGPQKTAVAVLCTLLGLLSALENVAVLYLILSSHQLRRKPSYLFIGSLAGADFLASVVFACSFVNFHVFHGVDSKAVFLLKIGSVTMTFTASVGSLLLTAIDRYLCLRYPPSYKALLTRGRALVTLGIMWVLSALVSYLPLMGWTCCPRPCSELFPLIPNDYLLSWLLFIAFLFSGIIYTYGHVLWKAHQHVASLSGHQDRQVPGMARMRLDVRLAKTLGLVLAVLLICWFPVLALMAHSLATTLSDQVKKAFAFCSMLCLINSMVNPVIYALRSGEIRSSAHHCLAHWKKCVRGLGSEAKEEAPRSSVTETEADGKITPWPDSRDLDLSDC
# T1 sequence (P21554 whole entry): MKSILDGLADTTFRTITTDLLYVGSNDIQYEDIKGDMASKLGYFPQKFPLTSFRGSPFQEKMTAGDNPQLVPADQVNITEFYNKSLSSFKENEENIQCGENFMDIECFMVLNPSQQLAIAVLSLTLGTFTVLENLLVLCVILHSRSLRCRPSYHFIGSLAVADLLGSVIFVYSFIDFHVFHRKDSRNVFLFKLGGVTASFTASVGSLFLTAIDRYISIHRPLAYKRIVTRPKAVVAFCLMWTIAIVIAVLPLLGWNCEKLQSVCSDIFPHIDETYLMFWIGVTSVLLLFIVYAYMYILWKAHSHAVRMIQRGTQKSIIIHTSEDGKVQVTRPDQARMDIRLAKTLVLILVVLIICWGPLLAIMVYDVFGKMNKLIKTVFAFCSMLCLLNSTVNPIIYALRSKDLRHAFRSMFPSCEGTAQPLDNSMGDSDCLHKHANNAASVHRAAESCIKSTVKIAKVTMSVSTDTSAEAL
SMILES,Activity (Cannabinoid receptor 1 [1]),Activity (Cannabinoid receptor 2 [2]),Ki (Cannabinoid receptor 2 [3]),Ki (Cannabinoid receptor 1 [4]),Ratio Ki [5]
CCCCCOc1c(OC)ccc2cc(C(=O)NCCc3ccc(F)cc3)c(=O)[nH]c12,26.3%,101%,0.0054 µM,> 10 µM,> 1850
CCCCCOc1c(OC)ccc2cc(C(=O)NCCCc3ccccc3)c(Cl)nc12,66.3%,59.2%,1.07 µM,> 10 µM,> 9.36
CCCCCOc1c(OC)ccc2cc(C(=O)NCCc3ccccc3)c(=O)[nH]c12,63.4%,103%,0.00692 µM,0.196 µM,28.3
CCCCCOc1c(OC)ccc2cc(C(=O)NCCCc3ccccc3)c(=O)[nH]c12,51.4%,104%,0.0103 µM,0.323 µM,31.3
CCCCCOc1c(OC)ccc2cc(C(=O)NCCc3ccc(Cl)cc3)c(=O)[nH]c12,-9%,102%,0.00937 µM,> 10 µM,> 1070
CCCCCOc1c(OC)ccc2cc(C(=O)NCCc3ccc(OC)cc3)c(=O)[nH]c12,68.7%,102%,0.0279 µM,0.733 µM,26.2
CCCCCOc1c(OC)ccc2cc(C(=O)NCCc3ccc(F)cc3)c(Cl)nc12,64.8%,104%,0.0238 µM,2.88 µM,121
CCCCCOc1c(OC)ccc2cc(C(=O)NCCc3ccccc3)c(Cl)nc12,73.7%,86.3%,0.497 µM,> 10 µM,> 20.1
CCCCCOc1c(OC)ccc2cc(C(=O)NCCc3ccc(Cl)cc3)c(Cl)nc12,34.4%,74.1%,1.01 µM,> 10 µM,> 9.92
CCCCCOc1c(OC)ccc2cc(C(=O)NCCc3ccc(OC)cc3)c(Cl)nc12,71%,65.9%,1.33 µM,> 10 µM,> 7.51
